Laboratory results: ChEMBL document CHEMBL1157507, “Design, synthesis, and evaluation of novel mutual prodrugs (hybrid drugs) of all-trans-retinoic acid and histone deacetylase inhibitors with enhanced anticancer activities in breast and prostate cancer cells in vitro” (J Med Chem, 2008)

How the values were obtained:
[1] = system: MCF7; assay: Growth inhibition of human tamoxifen-resistant MCF7 cells after 5 days by MTT assay; format: functional; conditions: MCF7, 120 h
[2] = system: Serum; assay: Stability in 80% human serum in 0.02 M phosphate buffer at pH 7.2 after 24 hrs; format: ADME, cell-free; conditions: pH 7.2, 24 h
How it was run: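 Each agent was incubated 24 h at 37 °C in 80% human serum containing 20% 0.02 M phosphate buffer, pH 7.2. Samples were extracted and analysed by reverse-phase C18 HPLC with photodiode-array detection: 350 nm for ATRA and prodrugs, 245 nm for HDIs. The gradient ran from 20 mM ammonium acetate/methanol (50:50) to methanol at 0.8 mL/min.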

[3] = system: MCF7; assay: Growth inhibition of human MCF7 cells after 5 days by MTT assay; format: functional; conditions: MCF7, 120 h
[4] = system: MCF7; assay: Growth inhibition of human MCF7 cells expressing HOX-B7 after 5 days by MTT assay; format: functional; conditions: MCF7, 120 h
[5] = system: PC-3; assay: Growth inhibition of human PC3 cells after 5 days by MTT assay; format: functional; conditions: PC-3, 120 h
How it was run: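 PC-3 cells in RPMI 1640 with 10% FBS and 1% penicillin/streptomycin (37 °C, 5% CO2) were seeded at 2 × 10⁴/well and allowed to adhere 24 h. They were dosed over a concentration range in 10% DMSO/90% ethanol for 5 days, with drug and medium renewed on day 3. MTT (0.5 mg/mL) was added for 2 h, formazan dissolved in DMSO, and A560 read. Triplicate wells, ≥3 experiments; GI50 from nonlinear regression.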

[6] = system: MDA-MB-231; assay: Growth inhibition of human MDA-MB-231 cells after 5 days by MTT assay; format: functional; conditions: MDA-MB-231, 120 h
[7] = system: MCF7; assay: Growth inhibition of long-term letrozole cultured human MCF7 cells after 5 days by MTT assay; format: functional; conditions: MCF7, 120 h
[8] = system: PC-3; assay: Growth inhibition of human PC3 cells at 20 uM after 5 days by MTT assay; format: functional; conditions: PC-3, 120 h
How it was run: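 PC-3 cells in RPMI 1640 with 10% FBS were seeded at 2 × 10⁴/well, adhered 24 h, then given a single 20 µM concentration in 10% DMSO/90% ethanol for 5 days, with renewal on day 3. Growth was read by MTT (0.5 mg/mL, 2 h, formazan in DMSO, A560). Triplicate wells; at least three independent experiments.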

Structure (SMILES) | GI50 [1] [µM] | Stability [2] | GI50 [3] [µM] | GI50 [4] [µM] | GI50 [5] [µM] | GI50 [6] [µM] | GI50 [7] [µM] | inhibition at 20 µM [8] [%]
CC(=O)Nc1ccc(C(=O)Nc2ccccc2NC(=O)CNC(=O)OCOC(=O)/C=C(C)/C=C/C=C(C)/C=C/C2=C(C)CCCC2(C)C)cc1 | 0.17 | Stable | 0.25 | 1.2 | 4.27 | 0.63 | – | –
CC(=O)Nc1ccc(C(=O)Nc2ccccc2NC(=O)OCc2ccc(OC(=O)/C=C(C)/C=C/C=C(C)/C=C/C3=C(C)CCCC3(C)C)cc2)cc1 | 0.08 | Stable | 0.52 | 8.13 | 0.87 | 0.02 | – | –
CCCC(=O)[O-].[Na+] [SODIUM BUTYRATE] | – | – | – | – | 72.4 | > 1000 | – | –
CC(=O)Nc1ccc(C(=O)Nc2ccccc2N)cc1 [TACEDINALINE] | – | – | – | – | 0.29 | 0.17 | – | –
CC1=C(/C=C/C(C)=C/C=C/C(C)=C/C(=O)OCOC(=O)NCC(=O)Nc2ccccc2NC(=O)c2ccc(CNC(=O)OCc3cccnc3)cc2)C(C)(C)CCC1 | 0.02 | – | 0.15 | 0.006 | 0.04 | 0.94 | 0.02 | –
CCCC(=O)OCc1ccc(OC(=O)/C=C(C)/C=C/C=C(C)/C=C/C2=C(C)CCCC2(C)C)cc1 | – | Stable | – | – | 1.02 | 0.01 | – | 80
CC1=C(/C=C/C(C)=C/C=C/C(C)=C/C(=O)O)C(C)(C)CCC1 [TRETINOIN] | – | – | – | – | 7.6 | 10.8 | – | –
CC1=C(/C=C/C(C)=C/C=C/C(C)=C/C(=O)Oc2ccc(COC(=O)Nc3ccccc3NC(=O)c3ccc(CNC(=O)OCc4cccnc4)cc3)cc2)C(C)(C)CCC1 | 0.21 | Stable | 0.06 | 0.72 | 0.18 | 0.17 | – | –
NCC(=O)Nc1ccccc1NC(=O)c1ccc(CNC(=O)OCc2cccnc2)cc1 | – | Stable | – | – | – | – | – | –
